GASC1 inh = inhibitors of GASC-1 (KDM4C) histone demethylase, primary screen, biochemical, single concentration HTS; actives 0.15% (n = 96,000); Lysine-specific demethylase 4C (Homo sapiens), Q9H3R0; inhibition, % at 12.5 µM; GST-KDM4C 2-372, H3K9me3 peptide, LANCE TR-FRET;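 active = mean replicate inhibition above about 25%, with at least 55% of replicates also reaching it, limit read from the data, passing the limit was not always enough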
Target sequence (Q9H3R0 2-372 limits assumed): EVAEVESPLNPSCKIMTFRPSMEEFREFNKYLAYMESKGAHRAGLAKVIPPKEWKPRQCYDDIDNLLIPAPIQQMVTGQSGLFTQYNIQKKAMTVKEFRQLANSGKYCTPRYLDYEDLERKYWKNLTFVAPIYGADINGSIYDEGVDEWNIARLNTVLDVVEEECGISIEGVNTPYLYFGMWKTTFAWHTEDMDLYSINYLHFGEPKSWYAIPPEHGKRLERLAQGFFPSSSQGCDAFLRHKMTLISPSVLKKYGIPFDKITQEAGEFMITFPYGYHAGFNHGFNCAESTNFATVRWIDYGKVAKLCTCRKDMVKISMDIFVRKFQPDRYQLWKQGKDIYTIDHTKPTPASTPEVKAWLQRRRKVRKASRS
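material = GST-tagged GASC-1 (JMJD2C) catalytic fragment, aa 2-372 | amount = enzyme final amount 10 nM | medium = HEPES buffer, pH 7.5, plus ascorbate | also added = H3K9me3 peptide substrate, Fe(II), 2-oxoglutarate | dosing = single dose | times = 30 min demethylation and 1 h detection at room temperature | detection = LANCE TR-FRET | read-out basis = Fall in 671/618 emission ratio as inhibition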
IDH1 R132H inh = inhibitors of IDH1 R132H reductase, primary screen, biochemical, plate reader, single point; Isocitrate dehydrogenase [NADP] cytoplasmic (Homo sapiens), O75874; diaphorase/resazurin fluorescence, 60 min; inhibition, % at 10 µM; actives 0.18% (n = 70,000); in the data active = inhibition above about 34%
Numbers stand for hits; – = inactive; ? = inconclusive; · = no result given. The entries come from a sample that favours hits as a whole.

SMILES	GASC1 inh	IDH1 R132H inh
O=C(CCN1C(=O)C2C3C=CC(C4CC34)C2C1=O)Nc1ccc(F)cc1 (stereo unspecified)	·	–
COc1ccc(-c2ccc3n(c2=O)C[C@@H]2[C@@H](CO)[C@H](C(=O)N(C)C)N(CC4CC4)[C@H]32)cc1	27.7	·
CCC(=O)N(C)C[C@@H]1Oc2cc(C#Cc3ccccc3)ccc2S(=O)(=O)N([C@H](C)CO)C[C@@H]1C	–	–
COc1ccc(-c2cnc3c(c2)C(=O)N([C@H](C)CO)C[C@H](C)[C@@H](CN(C)C(=O)Cc2ccncc2)O3)cc1	–	–
C[C@H](CO)N1C[C@H](C)[C@@H](CN(C)C(=O)c2ccccc2F)Oc2ncc(C#Cc3ccncc3)cc2C1=O	–	–
CN(C)CC#Cc1ccc([C@@H]2[C@H](CO)N3CCCCN(S(=O)(=O)c4ccccc4)C[C@@H]23)cc1	–	·
Cc1cccc(-n2c(C)nnc2SCC(=O)Nc2ccc(Br)cc2F)c1	·	–
C[C@@H]1CN([C@@H](C)CO)S(=O)(=O)c2ccc(C3=CCCCC3)cc2O[C@@H]1CN(C)Cc1cccnc1	–	38.4
CCNC(=O)C[C@@H]1CC[C@@H]2[C@H](COc3ccc(NC(=O)c4ccccc4Cl)cc3C(=O)N2C)O1	–	·
O=C(NCC(F)(F)F)[C@@H]1[C@@H](CO)[C@@H]2Cn3c(ccc(-c4cccnc4)c3=O)[C@@H]2N1Cc1ccncc1	38	·
CC1OC(OC2C(O)C(C)OC(OCC3OC(OC4C(C)OC(Oc5cc(O)c6c(=O)c(O)c(-c7ccc(O)c(O)c7)oc6c5)C(O)C4O)C(O)C(O)C3OC(=O)/C=C/c3ccc(O)cc3)C2O)C(O)C(O)C1O (stereo unspecified)	·	–
CC(C)CC#Cc1ccc2c(c1)O[C@H](CN(C)C(=O)c1cccnc1)[C@@H](C)CN([C@@H](C)CO)S2(=O)=O	–	–
COc1ccc(S(=O)(=O)Nc2ccc3c(c2)[C@H]2C[C@@H](CC(=O)NCC4CC4)O[C@H](CO)[C@H]2O3)cc1	43.5	74.0
CO[C@H]1CN(C)C(=O)c2ccc(NC(=O)NC(C)C)cc2OC[C@H](C)N(C(=O)CC2CC2)C[C@@H]1C	–	·
COc1ccc(-c2ccc3n(c2=O)C[C@@H]2[C@@H](CO)[C@H](C(=O)N(C)C)N(CC4CCCC4)[C@H]32)cc1	–	·
CCCCCCC[C@@H](O)CC(=O)CCc1ccc(O)c(OC)c1	·	–
O=C(O)c1cccc(CSc2nnc(-c3ccncc3)o2)c1	·	–
Cc1cc(C(C)(C)C)c(O)c(C(C)(C)C)c1	·	–
COc1ccccc1S(=O)(=O)N[C@H]1CC[C@H](CCNC(=O)C2CCCC2)O[C@H]1CO	50	?
Cc1ccc(S(=O)(=O)N(C)C[C@H]2Oc3cc(-c4cccc(F)c4)ccc3S(=O)(=O)N([C@@H](C)CO)C[C@@H]2C)cc1	45	87
Cc1cc(O)cc(Oc2cc(C)cc(O)c2O)c1	·	56
COC(=O)/C=C/c1cc(O)ccc1O	·	88.8
CN(C)c1ccc2c(c1)[C@@H]1C[C@@H](CC(=O)NCc3ccccc3)O[C@H](CO)[C@@H]1O2	–	–
C[C@@H]1CN([C@@H](C)CO)C(=O)Cc2cc(NS(C)(=O)=O)ccc2O[C@H]1CN(C)Cc1ccncc1	–	–
CO[C@@H]1CN(C)C(=O)c2ccc(NC(=O)NC(C)C)cc2OC[C@H](C)N(C(=O)CC2CC2)C[C@@H]1C	51	–
SMILES	GASC1 inh	IDH1 R132H inh
COc1cc(Cc2nccc3cc(OC)c(OC)cc23)c(NC(=O)c2cccs2)cc1OC	·	–
CCCN1[C@@H]2c3cccc(=O)n3C[C@@H]2[C@@H](CO)[C@@H]1C(=O)N[C@@H](C)c1ccccc1	–	·
COCC(=O)N(C)C[C@@H]1Oc2ncc(C#CC3(O)CCCC3)cc2C(=O)N([C@H](C)CO)C[C@@H]1C	–	–
COc1ccc(-n2c(SCC(=O)c3cccc([N+](=O)[O-])c3)nnc2-c2ccc(Cl)cc2)cc1	·	–
C[C@@H]1CN([C@@H](C)CO)S(=O)(=O)c2ccc(C3=CCCCC3)cc2O[C@@H]1CN(C)C(=O)Cc1ccncc1	–	·
CN(C)CC#Cc1ccc([C@@H]2[C@@H](CO)N3CCCCN(S(=O)(=O)c4ccccc4)C[C@@H]23)cc1	32.0	·
CC(=O)N(C)C[C@@H]1Oc2ncc(-c3ccc(C#N)cc3)cc2C(=O)N([C@H](C)CO)C[C@H]1C	–	–
Cc1noc(C)c1NC(=O)N(C)C[C@@H]1Oc2cc(C#CCN(C)C)ccc2S(=O)(=O)N([C@H](C)CO)C[C@H]1C	52.0	43.6
Cc1cc(-c2ccccc2)nc(SCC(=O)Nc2ccccc2C#N)n1	·	–
Cc1noc(C)c1S(=O)(=O)N(C)C[C@H]1Oc2ccc(NS(=O)(=O)c3ccccc3)cc2CC(=O)N([C@@H](C)CO)C[C@@H]1C	–	–
COc1ccc(C#Cc2cnc3c(c2)C(=O)N([C@H](C)CO)C[C@@H](C)[C@H](CN(C)C)O3)cc1	–	–
C[C@@H]1CN([C@@H](C)CO)C(=O)c2c(c3ccccc3n2C)-c2ccccc2CO[C@@H]1CN(C)Cc1ccc(O)cc1	–	·
COc1ccc(C(=O)NCCCN2CCCC2=O)cc1[N+](=O)[O-]	·	–
COc1ccc(NC(=O)N(C)C[C@H]2Oc3ccc(NC(=O)Nc4ccccc4)cc3CC(=O)N([C@H](C)CO)C[C@@H]2C)cc1	42.3	–
CCNS(=O)(=O)c1ccc(NC(=O)c2cc(-c3ccncc3)nc3c(C)c(Cl)ccc23)cc1	·	–
COc1ccc(NC(=O)N(C)C[C@@H]2Oc3cc(-c4ccncc4)ccc3S(=O)(=O)N([C@H](C)CO)C[C@@H]2C)cc1	37	71
COc1ccc([C@H]2Oc3cc(O)cc(O)c3C(=O)[C@@H]2O)cc1	·	–
COc1cc(/C=C/C(=O)CC(=O)/C=C/c2ccc(O)c(OC)c2)ccc1O	·	–
CCCC#Cc1ccc2c(c1)O[C@H](CN(C)Cc1cccnc1)[C@H](C)CN([C@H](C)CO)S2(=O)=O	–	–
O=C(O)/C=C/C(=O)N(Cc1ccccc1)Cc1ccccc1	·	–
C[C@@H]1CCCCO[C@@H](CN(C)C(=O)c2ccccc2)[C@@H](C)CN([C@@H](C)CO)C(=O)c2cc(NC(=O)Nc3ccc4c(c3)OCO4)ccc2O1	–	–
Cc1ccccc1Cn1ccc(NC(=O)c2nn3c(c2Cl)NC(c2ccccc2)CC3C(F)(F)F)n1 (stereo unspecified)	·	–
Cc1ccccc1S(=O)(=O)NCC[C@H]1CC[C@@H](NC(=O)C2CCCCC2)[C@@H](CO)O1	–	–
O=S(c1ccccc1)c1ccc2nnnn2n1 (stereo unspecified)	·	62.4
COc1cc(NC(=O)COc2ccc3ccccc3c2Br)c(OC)cc1Cl	·	–
O=C(CCc1ccc(O)cc1)CC(O)CCc1ccc(O)c(O)c1 (stereo unspecified)	·	54
CN(C)c1ccc2c(c1)[C@@H]1C[C@@H](CC(=O)N3CCCCC3)O[C@H](CO)[C@@H]1O2	–	·
CCCCC[C@H](O)CC(=O)CCc1ccc(O)c(OC)c1	·	–

High-throughput results as filed in PubChem.
